# pIC50: −log10 of the molar value. Active and inactive are the calls of the source. The rule behind the calls is not given here.
# Tested on: Huh-7
# Assay: Antiproliferative activity against human Huh-7 cells assessed as cell growth inhibition measured at 72 hrs by MTT assay
# Details: Huh-7, 72 h
row,SMILES,pIC50
1,Cc1ccc(O)cc1NC(=O)c1cnc(Nc2nc(SCCN3CCOCC3)nc3c2cnn3C)s1,4.99
2,Cc1nc(Nc2ncc(C(=O)Nc3c(C)cccc3Cl)s2)cc(N2CCN(CCO)CC2)n1 [DASATINIB ANHYDROUS],4.90

# Tested on: not listed separately
# Assay: Cytotoxicity against human HEK293 cells assessed as reduction in cell proliferation incubated for 24 hrs by MTT assay
# Format: toxicity, cell-based
# Details: not given
row,SMILES,CC50 at 24 h
1,Cc1ccc(O)cc1NC(=O)c1cnc(Nc2nc(SCCN3CCOCC3)nc3c2cnn3C)s1,18.5 µM
2,Cc1nc(Nc2ncc(C(=O)Nc3c(C)cccc3Cl)s2)cc(N2CCN(CCO)CC2)n1 [DASATINIB ANHYDROUS],5.4 µM

# Tested on: HepG2
# Assay: Antiproliferative activity against human HepG2 cells assessed as cell growth inhibition measured at 72 hrs by MTT assay
# Details: HepG2, 72 h
row,SMILES,pIC50
1,Cc1ccc(O)cc1NC(=O)c1cnc(Nc2nc(SCCN3CCOCC3)nc3c2cnn3C)s1,5.61
2,Cc1nc(Nc2ncc(C(=O)Nc3c(C)cccc3Cl)s2)cc(N2CCN(CCO)CC2)n1 [DASATINIB ANHYDROUS],5.11

# Tested on: HepG2
# Assay: Induction of cell cycle arrest in human HepG2 cells assessed as accumulation of cells at S phase incubated for 72 hrs by FACScan flow cytometer analysis relative to control
# Format: functional
# Details: not given
# Outline: (§1)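 HepG2 treated about 2 µM for 72 h. DNA content measured by FACScan flow cytometry, red fluorescence through a 563–607 nm bandpass (FL2), 10^4 cells/sample. Phase percentages are means ± SD of three independent experiments in triplicate vs control.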
row,SMILES,Activity
1,Cc1ccc(O)cc1NC(=O)c1cnc(Nc2nc(SCCN3CCOCC3)nc3c2cnn3C)s1,25.2%

# Tested on: not listed separately
# Assay: Cytotoxicity against human HaCaT cells assessed as reduction in cell proliferation incubated for 24 hrs by MTT assay
# Format: toxicity, cell-based
# Details: not given
row,SMILES,CC50 at 24 h
1,Cc1ccc(O)cc1NC(=O)c1cnc(Nc2nc(SCCN3CCOCC3)nc3c2cnn3C)s1,92.8 µM
2,Cc1nc(Nc2ncc(C(=O)Nc3c(C)cccc3Cl)s2)cc(N2CCN(CCO)CC2)n1 [DASATINIB ANHYDROUS],20.4 µM

# Tested on: not listed separately
# Assay: Apparent permeability of compound in PBS buffer at pH 7.4 incubated for 4 hrs by LC-UV-MS analysis
# Format: ADME
# Details: not told
# Outline: (§2)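 PAMPA: DMSO stock diluted 1:1 with 10 mM PBS pH 7.4 as donor, through filter coated with 1% phosphatidylcholine in dodecane. Acceptor DMSO/PBS 1:1; incubated at rt for 4 h with gentle shaking. Both compartments quantified by LC-UV-MS to give Papp and % membrane retention; three independent experiments in triplicate.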
row,SMILES,Papp at 4 h
1,Cc1ccc(O)cc1NC(=O)c1cnc(Nc2nc(SCCN3CCOCC3)nc3c2cnn3C)s1,< 0.1 ×10⁻⁶ cm/s

# Tested on: not listed separately
# Assay: Stability in human plasma measured after 24 hrs by UV-LC/MS analysis
# Format: ADME, cell-free
# Details: read-out: Stability
row,SMILES,remaining at 24 h
1,Cc1ccc(O)cc1NC(=O)c1cnc(Nc2nc(SCCN3CCOCC3)nc3c2cnn3C)s1,> 100%

# Tested on: not listed separately
# Assay: Cytotoxicity against human HEK293 cells assessed as reduction in cell proliferation incubated for 72 hrs by MTT assay
# Format: toxicity, cell-based
# Details: not given
row,SMILES,CC50 at 72 h
1,Cc1ccc(O)cc1NC(=O)c1cnc(Nc2nc(SCCN3CCOCC3)nc3c2cnn3C)s1,5.23 µM
2,Cc1nc(Nc2ncc(C(=O)Nc3c(C)cccc3Cl)s2)cc(N2CCN(CCO)CC2)n1 [DASATINIB ANHYDROUS],0.78 µM

# Tested on: Huh-7
# Assay: Antiproliferative activity against human Huh-7 cells assessed as cell growth inhibition measured at 48 hrs by MTT assay
# Details: Huh-7, 48 h
row,SMILES,pIC50
1,Cc1ccc(O)cc1NC(=O)c1cnc(Nc2nc(SCCN3CCOCC3)nc3c2cnn3C)s1,4.54
2,Cc1nc(Nc2ncc(C(=O)Nc3c(C)cccc3Cl)s2)cc(N2CCN(CCO)CC2)n1 [DASATINIB ANHYDROUS],4.79

# Tested on: not listed separately
# Assay: Cytotoxicity against human HaCaT cells assessed as reduction in cell proliferation incubated for 72 hrs by MTT assay
# Format: toxicity, cell-based
# Details: not given
row,SMILES,CC50 at 72 h
1,Cc1ccc(O)cc1NC(=O)c1cnc(Nc2nc(SCCN3CCOCC3)nc3c2cnn3C)s1,3.27 µM
2,Cc1nc(Nc2ncc(C(=O)Nc3c(C)cccc3Cl)s2)cc(N2CCN(CCO)CC2)n1 [DASATINIB ANHYDROUS],0.22 µM

# Tested on: HepG2
# Assay: Antiproliferative activity against human HepG2 cells assessed as inhibition of cell growth at 10 to 100 uM preincubated for 24 hrs followed by 48 hrs drug-free treatment by MTT assay
# Format: functional, cell-based
# Details: dose 10-100 µM
# Outline: (§3)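 HepG2 exposed to 0.1–100 µM for 24 h (or 48 h), then washed with PBS and kept 48 h (or 24 h) in drug-free DMEM with 10% FBS. Viability by MTT. Means ± SD of three independent experiments in triplicate; ANOVA with Tukey test.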
row,SMILES,Activity
1,Cc1ccc(O)cc1NC(=O)c1cnc(Nc2nc(SCCN3CCOCC3)nc3c2cnn3C)s1,inactive

# Tested on: HepG2
# Assay: Induction of cell cycle arrest in human HepG2 cells assessed as accumulation of cells at G2/M phase incubated for 72 hrs by FACScan flow cytometer analysis relative to control
# Format: functional
# Details: not given
# Outline: as §1
row,SMILES,Activity
1,Cc1ccc(O)cc1NC(=O)c1cnc(Nc2nc(SCCN3CCOCC3)nc3c2cnn3C)s1,38.5%

# Tested on: HepG2
# Assay: Inhibition of cell migration in human HepG2 cells assessed as wound closure at 0.25 uM measured at 72 hrs by T-sratch assay
# Details: HepG2, 72 h
row,SMILES,wound closure % at 0.25 µM
1,Cc1ccc(O)cc1NC(=O)c1cnc(Nc2nc(SCCN3CCOCC3)nc3c2cnn3C)s1,~70%

# Tested on: not listed separately
# Assay: Cytotoxicity against human HaCaT cells assessed as reduction in cell proliferation incubated for 48 hrs by MTT assay
# Format: toxicity, cell-based
# Details: not given
row,SMILES,CC50 at 48 h
1,Cc1ccc(O)cc1NC(=O)c1cnc(Nc2nc(SCCN3CCOCC3)nc3c2cnn3C)s1,22.8 µM
2,Cc1nc(Nc2ncc(C(=O)Nc3c(C)cccc3Cl)s2)cc(N2CCN(CCO)CC2)n1 [DASATINIB ANHYDROUS],1.35 µM

# Tested on: HepG2
# Assay: Antiproliferative activity against human HepG2 cells assessed as cell growth inhibition measured at 24 hrs by MTT assay
# Details: HepG2, 24 h
row,SMILES,pIC50
1,Cc1ccc(O)cc1NC(=O)c1cnc(Nc2nc(SCCN3CCOCC3)nc3c2cnn3C)s1,4.22
2,Cc1nc(Nc2ncc(C(=O)Nc3c(C)cccc3Cl)s2)cc(N2CCN(CCO)CC2)n1 [DASATINIB ANHYDROUS],4.63

# Tested on: HepG2
# Assay: Antiproliferative activity against human HepG2 cells assessed as inhibition of cell growth at 0.1 to 1 uM incubated for 24 hrs by MTT assay
# Format: functional, cell-based
# Details: dose 0.1-1 µM
# Outline: as §3
row,SMILES,Activity
1,Cc1ccc(O)cc1NC(=O)c1cnc(Nc2nc(SCCN3CCOCC3)nc3c2cnn3C)s1,Active

# Tested on: Huh-7
# Assay: Antiproliferative activity against human Huh-7 cells assessed as cell growth inhibition measured at 24 hrs by MTT assay
# Details: Huh-7, 24 h
row,SMILES,pIC50
1,Cc1ccc(O)cc1NC(=O)c1cnc(Nc2nc(SCCN3CCOCC3)nc3c2cnn3C)s1,4.26
2,Cc1nc(Nc2ncc(C(=O)Nc3c(C)cccc3Cl)s2)cc(N2CCN(CCO)CC2)n1 [DASATINIB ANHYDROUS],4.43

# Tested on: not listed separately
# Assay: Metabolic stability in human liver microsome measured after 1 hr in presence of NADPH by UV/LC-MS analysis
# Format: ADME
# Details: liver microsomes, read-out: Stability
# Outline: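 Compound incubated with HLM (0.2 mg/mL) and NADPH (in 48 mM MgCl2) in 10 mM PBS pH 7.4 at 37 °C for 60 min with shaking. Stopped with cold ACN, centrifuged, dried under N2 and quantified by UV/LC-MS for % unmetabolized.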
row,SMILES,remaining at 1 h
1,Cc1ccc(O)cc1NC(=O)c1cnc(Nc2nc(SCCN3CCOCC3)nc3c2cnn3C)s1,> 100%

# Tested on: HepG2
# Assay: Induction of cell cycle arrest in human HepG2 cells assessed as accumulation of hypodiploid cells at sub G0/G1 phase incubated for 72 hrs by FACScan flow cytometer analysis relative to control
# Format: functional
# Details: not given
# Outline: as §1
row,SMILES,Activity
1,Cc1ccc(O)cc1NC(=O)c1cnc(Nc2nc(SCCN3CCOCC3)nc3c2cnn3C)s1,44.1%

# Tested on: HepG2
# Assay: Antiproliferative activity against human HepG2 cells assessed as cell growth inhibition measured at 48 hrs by MTT assay
# Details: HepG2, 48 h
row,SMILES,pIC50
1,Cc1ccc(O)cc1NC(=O)c1cnc(Nc2nc(SCCN3CCOCC3)nc3c2cnn3C)s1,4.86
2,Cc1nc(Nc2ncc(C(=O)Nc3c(C)cccc3Cl)s2)cc(N2CCN(CCO)CC2)n1 [DASATINIB ANHYDROUS],5.02

# Tested on: HepG2
# Assay: Induction of cell cycle arrest in human HepG2 cells assessed as decrease in accumulation of G0/G1 phase incubated for 72 hrs by FACScan flow cytometer analysis relative to control
# Format: functional
# Set-up: scale not given: the % may be the effect or the level left
# Details: not given
# Outline: as §1
row,SMILES,Activity
1,Cc1ccc(O)cc1NC(=O)c1cnc(Nc2nc(SCCN3CCOCC3)nc3c2cnn3C)s1,10.4%

# Tested on: HepG2
# Assay: Antiproliferative activity against human HepG2 cells assessed as cell viability at 0.1 to 1 uM preincubated for 24 hrs followed by 48 hrs drug-free treatment by MTT assay
# Format: functional
# Details: dose 0.1-1 µM
# Outline: as §3
row,SMILES,Activity
1,Cc1ccc(O)cc1NC(=O)c1cnc(Nc2nc(SCCN3CCOCC3)nc3c2cnn3C)s1,15%

# Tested on: not listed separately
# Assay: Cytotoxicity against human HEK293 cells assessed as reduction in cell proliferation incubated for 48 hrs by MTT assay
# Format: toxicity, cell-based
# Details: not given
row,SMILES,CC50 at 48 h
1,Cc1ccc(O)cc1NC(=O)c1cnc(Nc2nc(SCCN3CCOCC3)nc3c2cnn3C)s1,6.9 µM
2,Cc1nc(Nc2ncc(C(=O)Nc3c(C)cccc3Cl)s2)cc(N2CCN(CCO)CC2)n1 [DASATINIB ANHYDROUS],0.89 µM

# Tested on: not listed separately
# Assay: Inhibition of Abl (unknown origin)
# Details: not given
row,SMILES,pIC50
1,Cc1nc(Nc2ncc(C(=O)Nc3c(C)cccc3Cl)s2)cc(N2CCN(CCO)CC2)n1 [DASATINIB ANHYDROUS],9.22

# Tested on: not listed separately
# Assay: Permeability of the compound in PBS buffer at pH 7.4 assessed as membrane retention rate by PAMPA method
# Format: ADME
# Details: not given
# Outline: as §2
row,SMILES,membrane retention
1,Cc1ccc(O)cc1NC(=O)c1cnc(Nc2nc(SCCN3CCOCC3)nc3c2cnn3C)s1,19%

# Tested on: not listed separately
# Assay: Thermodynamic solubility of compound by LC-MS/MS analysis
# Format: physicochemical
# Details: read-out: Therm_solubility
# Outline: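 Thermodynamic solubility: solubilized compound quantified in triplicate by LC-MS/MS on a C18 column with water/ACN gradient, both with 0.1% formic acid. Calibration from DMSO standards 0.1–100 µM; LoQ below 0.01 µM.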
row,SMILES,solubility thermodynamic
1,Cc1ccc(O)cc1NC(=O)c1cnc(Nc2nc(SCCN3CCOCC3)nc3c2cnn3C)s1,< 0.01 µg/mL

# Tested on: HepG2
# Assay: Inhibition of cell colony formation in human HepG2 cells assessed as reduction in clonogenic survival at 0.5 uM incubated for 10 days by crystal violet staining based assay
# Format: functional
# Details: HepG2, 240 h, time 10 day
# Outline: (§4)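 HepG2 at 1000 cells/dish in DMEM with 10% FBS, exposed to 0.25, 0.5, 1 or 2 µM for 10 days. Colonies (>50 cells) fixed with methanol, stained with 0.5% crystal violet and counted. Three independent experiments in triplicate; unpaired t-test vs untreated.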
row,SMILES,inhibition at 0.5 µM
1,Cc1ccc(O)cc1NC(=O)c1cnc(Nc2nc(SCCN3CCOCC3)nc3c2cnn3C)s1,40%

# Tested on: HepG2
# Assay: Inhibition of cell colony formation in human HepG2 cells assessed as reduction in clonogenic survival at 1 to 2 uM incubated for 10 days by crystal violet staining based assay
# Format: functional
# Details: dose 1-2 µM, time 10 day
# Outline: as §4
row,SMILES,Activity
1,Cc1ccc(O)cc1NC(=O)c1cnc(Nc2nc(SCCN3CCOCC3)nc3c2cnn3C)s1,24%

# — ChEMBL document CHEMBL6092177, “Applying molecular hybridization to design a new class of pyrazolo[3,4-d]pyrimidines as Src inhibitors active in hepatocellular carcinoma” (Eur J Med Chem, 2024)
